≈ marks a conversion by molar mass, not a printed value.
How the values were obtained:
Format in all cases: functional
[1] = Antifungal activity against Cryptococcus neoformans NCIM 576 by standard agar method
In short: (§1)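 MICs determined by standard agar method; DMSO as solvent control.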

[2] = tested on: Mycobacterium tuberculosis; experiment: Growth inhibition of Mycobacterium bovis BCG ATCC 35743 at dormant stage at 30 ug/ml measured after 12 days by nitrate reductase dye based two fold dilution method relative to control; conditions: BCG str. ATCC 35743, 288 h, read-out: GI
In short: (§2)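 M. bovis BCG was grown in Dubos medium and assayed in Mycobacterium pheli minimal medium (pH 6.6), with compounds from DMSO stocks. Incubation lasted 8 days for active and 12 days for dormant cultures. Viability was read by nitrate reductase at 540 nm against cell-free blanks, with vehicle set as 100% growth. Primary screen was at 30, 10 and 3 µg/ml, in triplicate, mean ± SD. MIC was taken from dose-response curves.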

[3] = tested on: Bacillus subtilis; experiment: Growth inhibition of Bacillus subtilis NCIM 2079 at 30 ug/ml measured after 12 hrs relative to control; conditions: NCIM 2079, 12 h, read-out: GI
In short: (§3)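 Bacteria grown in LB at 37 °C and 180 rpm to OD 1. Compounds added to wells, then 0.1% inoculum of 1 OD culture (620 nm). Growth read as OD at 620 nm after 8 h for gram-negative and after 12 h for gram-positive strains.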

[4] = tested on: Candida albicans; experiment: Antifungal activity against Candida albicans NCIM 3471 by standard agar method; in short: as §1
[5] = tested on: Pseudomonas fluorescens; experiment: Antibacterial activity against Pseudomonas fluorescens NCIM 2036 measured after 8 hrs; conditions: NCIM 2036, 8 h; in short: as §3
[6] = tested on: Escherichia coli; experiment: Growth inhibition of Escherichia coli NCIM 2688 at 3 ug/ml measured after 8 hrs relative to control; conditions: NCIM 2688, 8 h, read-out: GI; in short: as §3
[7] = tested on: Aspergillus flavus; experiment: Antifungal activity against Aspergillus flavus NCIM 539 by standard agar method; in short: as §1
[8] = tested on: Mycobacterium tuberculosis; experiment: Growth inhibition of Mycobacterium tuberculosis H37Ra ATCC 25177 at dormant stage measured after 12 days by XTT dye based two fold dilution method; conditions: H37Ra ATCC 25177, 288 h
In short: (§4)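 MTB H37Ra was grown in Dubos medium, then exposed in Mycobacterium pheli minimal medium (pH 6.6) to compounds dissolved in DMSO. The assay ended on day 8 (active) or day 12 (dormant). Viable cells were measured by XTT reduction menadione assay at 470 nm, blank-corrected, relative to vehicle control. Triplicates were expressed as mean ± SD. MIC came from dose-response curves.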

[9] = tested on: Staphylococcus aureus; experiment: Growth inhibition of Staphylococcus aureus NCIM 2010 at 3 ug/ml measured after 12 hrs relative to control; conditions: NCIM 2010, 12 h, read-out: GI; in short: as §3
[10] = tested on: Pseudomonas fluorescens; experiment: Growth inhibition of Pseudomonas fluorescens NCIM 2036 at 10 ug/ml measured after 8 hrs relative to control; conditions: NCIM 2036, 8 h, read-out: GI; in short: as §3
[11] = tested on: Pseudomonas fluorescens; experiment: Growth inhibition of Pseudomonas fluorescens NCIM 2036 at 30 ug/ml measured after 8 hrs relative to control; conditions: NCIM 2036, 8 h, read-out: GI; in short: as §3
[12] = tested on: Mycobacterium tuberculosis; experiment: Growth inhibition of Mycobacterium bovis BCG ATCC 35743 at active stage measured after 8 days by nitrate reductase dye based two fold dilution method; conditions: BCG str. ATCC 35743, 192 h; in short: as §2
[13] = tested on: Bacillus subtilis; experiment: Growth inhibition of Bacillus subtilis NCIM 2079 at 10 ug/ml measured after 12 hrs relative to control; conditions: NCIM 2079, 12 h, read-out: GI; in short: as §3
[14] = Antifungal activity against Fusarium oxysporum NCIM 1332 by standard agar method; in short: as §1
[15] = tested on: Staphylococcus aureus; experiment: Antibacterial activity against of Staphylococcus aureus NCIM 2010 measured after 12 hrs; conditions: NCIM 2010, 12 h; in short: as §3
[16] = tested on: Mycobacterium tuberculosis; experiment: Growth inhibition of Mycobacterium bovis BCG ATCC 35743 at dormant stage at 10 ug/ml measured after 12 days by nitrate reductase dye based two fold dilution method relative to control; conditions: BCG str. ATCC 35743, 288 h, read-out: GI; in short: as §2
[17] = tested on: Mycobacterium tuberculosis; experiment: Growth inhibition of Mycobacterium tuberculosis H37Ra ATCC 25177 at active stage measured after 8 days by XTT dye based two fold dilution method; conditions: H37Ra ATCC 25177, 192 h; in short: as §4
[18] = tested on: Escherichia coli; experiment: Growth inhibition of Escherichia coli NCIM 2688 at 30 ug/ml measured after 8 hrs relative to control; conditions: NCIM 2688, 8 h, read-out: GI; in short: as §3
[19] = tested on: Escherichia coli; experiment: Antibacterial activity against Escherichia coli NCIM 2688 measured after 8 hrs; conditions: NCIM 2688, 8 h; in short: as §3
[20] = tested on: Staphylococcus aureus; experiment: Growth inhibition of Staphylococcus aureus NCIM 2010 at 30 ug/ml measured after 12 hrs relative to control; conditions: NCIM 2010, 12 h, read-out: GI; in short: as §3
[21] = tested on: Mycobacterium tuberculosis; experiment: Growth inhibition of Mycobacterium bovis BCG ATCC 35743 at dormant stage at 3 ug/ml measured after 12 days by nitrate reductase dye based two fold dilution method relative to control; conditions: BCG str. ATCC 35743, 288 h, read-out: GI; in short: as §2
[22] = tested on: Mycobacterium tuberculosis; experiment: Growth inhibition of Mycobacterium bovis BCG ATCC 35743 at dormant stage measured after 12 days by nitrate reductase dye based two fold dilution method; conditions: BCG str. ATCC 35743, 288 h; in short: as §2
[23] = tested on: Bacillus subtilis; experiment: Growth inhibition of Bacillus subtilis NCIM 2079 at 3 ug/ml measured after 12 hrs relative to control; conditions: NCIM 2079, 12 h, read-out: GI; in short: as §3
[24] = tested on: Staphylococcus aureus; experiment: Growth inhibition of Staphylococcus aureus NCIM 2010 at 10 ug/ml measured after 12 hrs relative to control; conditions: NCIM 2010, 12 h, read-out: GI; in short: as §3
[25] = tested on: Pseudomonas fluorescens; experiment: Growth inhibition of Pseudomonas fluorescens NCIM 2036 at 3 ug/ml measured after 8 hrs relative to control; conditions: NCIM 2036, 8 h, read-out: GI; in short: as §3
[26] = tested on: Aspergillus niger; experiment: Antifungal activity against Aspergillus niger NCIM 1196 by standard agar method; in short: as §1
[27] = tested on: Escherichia coli; experiment: Growth inhibition of Escherichia coli NCIM 2688 at 10 ug/ml measured after 8 hrs relative to control; conditions: NCIM 2688, 8 h, read-out: GI; in short: as §3
[28] = tested on: Bacillus subtilis; experiment: Antibacterial activity against Bacillus subtilis NCIM 2079 measured after 12 hrs; conditions: NCIM 2079, 12 h; in short: as §3

| SMILES | MIC [1] | inhibition of growth at 30 µg/mL [2] | inhibition of growth at 30 µg/mL [3] | MIC [4] | MIC [5] | inhibition of growth at 3 µg/mL [6] | MIC [7] | IC50 [8] | IC90 [8] | inhibition of growth at 3 µg/mL [9] | inhibition of growth at 10 µg/mL [10] | inhibition of growth at 30 µg/mL [11] | IC50 [12] | IC90 [12] | inhibition of growth at 10 µg/mL [13] | MIC [14] | MIC [15] | inhibition of growth at 10 µg/mL [16] | IC50 [17] | IC90 [17] | also measured |
| --- | --- | --- | --- | --- | --- | --- | --- | --- | --- | --- | --- | --- | --- | --- | --- | --- | --- | --- | --- | --- | --- |
| Cc1ccc2nc(Cl)c(/C=C3\SC(=S)N(CC(=O)O)C3=O)cc2c1 | 125 µg/mL (≈ 330 µM) | -0.24% | 1.48% | 125 µg/mL (≈ 330 µM) | > 30 µg/mL | -1.08% | 150 µg/mL (≈ 396 µM) | > 30 µg/mL | > 30 µg/mL | 0.77% | -7.54% | 13.2% | > 30 µg/mL | > 30 µg/mL | -6.38% | 150 µg/mL (≈ 396 µM) | > 30 µg/mL | 13.5% | > 30 µg/mL | > 30 µg/mL | inhibition of growth at 30 µg/mL [18]: -6.72%; MIC [19]: > 30 µg/mL; inhibition of growth at 30 µg/mL [20]: -5.17%; inhibition of growth at 3 µg/mL [21]: 14.9%; IC50 [22]: > 30 µg/mL; IC90 [22]: > 30 µg/mL; inhibition of growth at 3 µg/mL [23]: -24.1%; inhibition of growth at 10 µg/mL [24]: -6.18%; inhibition of growth at 3 µg/mL [25]: -67.2%; MIC [26]: 175 µg/mL (≈ 462 µM); inhibition of growth at 10 µg/mL [27]: 0.409%; MIC [28]: > 30 µg/mL |
| Cc1ccc2nc(Cl)c(/C=C3\SC(=S)NC3=O)cc2c1 | 150 µg/mL (≈ 468 µM) | -24.3% | -16.6% | 175 µg/mL (≈ 545 µM) | > 30 µg/mL | -7.51% | 125 µg/mL (≈ 390 µM) | > 30 µg/mL | > 30 µg/mL | -49.2% | 17.5% | 18.4% | > 30 µg/mL | > 30 µg/mL | -3.58% | 100 µg/mL (≈ 312 µM) | > 30 µg/mL | -18.4% | > 30 µg/mL | > 30 µg/mL | inhibition of growth at 30 µg/mL [18]: -7.51%; MIC [19]: > 30 µg/mL; inhibition of growth at 30 µg/mL [20]: -44%; inhibition of growth at 3 µg/mL [21]: -19.3%; IC50 [22]: > 30 µg/mL; IC90 [22]: > 30 µg/mL; inhibition of growth at 3 µg/mL [23]: -8.73%; inhibition of growth at 10 µg/mL [24]: -30.8%; inhibition of growth at 3 µg/mL [25]: 23.9%; MIC [26]: 125 µg/mL (≈ 390 µM); inhibition of growth at 10 µg/mL [27]: -6.34%; MIC [28]: > 30 µg/mL |
| Cc1ccc2nc(Cl)c(/C=C3\SC(=S)N(CCC(=O)O)C3=O)cc2c1 | 175 µg/mL (≈ 445 µM) | -14.8% | -31.1% | 50 µg/mL (≈ 127 µM) | > 30 µg/mL | -37.5% | 150 µg/mL (≈ 382 µM) | > 30 µg/mL | > 30 µg/mL | -9.82% | 1.64% | -6.24% | > 30 µg/mL | > 30 µg/mL | -25.6% | 100 µg/mL (≈ 255 µM) | > 30 µg/mL | -7.25% | > 30 µg/mL | > 30 µg/mL | inhibition of growth at 30 µg/mL [18]: -49%; MIC [19]: > 30 µg/mL; inhibition of growth at 30 µg/mL [20]: -19.6%; inhibition of growth at 3 µg/mL [21]: -7.58%; IC50 [22]: > 30 µg/mL; IC90 [22]: > 30 µg/mL; inhibition of growth at 3 µg/mL [23]: -20.6%; inhibition of growth at 10 µg/mL [24]: -13.6%; inhibition of growth at 3 µg/mL [25]: 5.35%; MIC [26]: 100 µg/mL (≈ 255 µM); inhibition of growth at 10 µg/mL [27]: -47.6%; MIC [28]: > 30 µg/mL |

Reference: ChEMBL document CHEMBL3877264, “Quinolidene-rhodanine conjugates: Facile synthesis and biological evaluation” (Eur J Med Chem, 2017)
